Among the data in ChEMBL document CHEMBL4382238, “Synthesis of isatin based N1-alkylated 3-β-C-glycoconjugated-oxopropylidene oxindoles as potent antiplasmodial agents” (Eur J Med Chem, 2019) are selectivity ratio, IC50 and CC50 values, retold here.

Data set [1] in a line: Selectivity index, ratio of CC50 for African green monkey Vero cells to IC50 for chloroquine-resistant Plasmodium falciparum K1 asynchronous cultures infected in human erythrocytes. It counts as toxicity, cell-based. The following applies: read-out: Ratio CC50/IC50.
Data set [2] can be described thus: Selectivity index, ratio of CC50 for African green monkey Vero cells to IC50 for chloroquine-sensitive Plasmodium falciparum 3D7 asynchronous cultures infected in human erythrocytes. The data set is classed as toxicity, cell-based. The following applies: read-out: Ratio CC50/IC50.
For data set [3], the system named is Plasmodium falciparum. The data set is described as follows: Antiplasmodial activity against chloroquine-resistant Plasmodium falciparum K1 asynchronous cultures infected in human erythrocytes after 72 hrs by SYBR green1 staining based fluorescence assay. It counts as functional, organism-based. The following applies: K1, 72 h. The method in brief: (§1)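 Parasites kept in human erythrocytes at 5% hematocrit in RPMI-1640 (HEPES) with 0.5% AlbuMaxII, 0.2% glucose, bicarbonate, 15 µM hypoxanthine, 37 °C CO2. Two-fold serial dilutions spanning […]; asynchronous culture at 0.8-1% parasitaemia, 1% haematocrit; 72 h, 37 °C. Lytic buffer with SYBR Green (1x final), 2 h dark, RT; Ex 485/Em 535 nm. IC50 from DNA signal versus drug-free controls; at least duplicate determinations.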

For data set [4], the system named is Plasmodium falciparum. The data set is described as follows: Antiplasmodial activity against chloroquine-sensitive Plasmodium falciparum 3D7 asynchronous cultures infected in human erythrocytes after 72 hrs by SYBR green1 staining based fluorescence assay. The data set is classed as functional, organism-based. The following applies: 3D7, 72 h. The essentials:
as §1

Data set [5] is described as follows: Cytotoxicity against African green monkey Vero cells measured after 72 hrs by resazurin assay. It counts as cell-based. The following applies: chlorocebus sabaeus. The essentials: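 VERO monkey kidney cells grown in MEM with 15% FBS under 5% CO2 at 37 °C. Cells exposed to serial drug dilutions for three days. 10% resazurin then added as viability marker. Fluorescence read at excitation 530 ± 25 nm and emission 590 ± 25 nm to calculate median cytotoxic concentration (CC50). Values are the average of at least duplicate determinations.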

pIC50: −log10 of the molar value. A value given as a limit tells only on which side of the number the result lay.

For the compound `CCCN1C(=O)/C(=C\C(=O)C[C@@H]2O[C@H](COC(C)=O)[C@@H](OC(C)=O)[C@H](OC(C)=O)[C@H]2OC(C)=O)c2ccccc21`, the selectivity ratio was under 24.9 in data set [1] and 34.7 in data set [2]. The pIC50 is under 5.30 in data set [3] and 5.44 in data set [4]. In addition, the midpoint of cytotoxicity in data set [5], the CC50 at 72 h, lay at 125 µM.
